Assay [1] has as its system Salmonella enterica subsp. enterica serovar Choleraesuis str. ATCC 10708. Briefly: Antibacterial activity against Salmonella enterica ATCC 10708 at <= 60 to 120 uM. The format is functional. Put shortly:
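Run in triplicate against S. enterica ATCC 10708, a strain obtained from ATCC. Compounds were tested at concentrations up to ≤60−120 μM.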

The next assay relates to Escherichia coli. Nature of the assay: Antibacterial activity against Escherichia coli NRRL B-3708 at <= 60 to 120 uM. It is filed as functional. Put shortly:
(§1)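 Run in triplicate by the group's previously reported protocols. Compounds were tested up to 60–120 μM against bacteria and yeast, and up to 20 μM against non-small-cell lung A549 cells. Bacterial strains were S. aureus ATCC 6538, M. luteus NRRL B-287, E. coli NRRL B-3708 and S. enterica ATCC 10708. The yeast was S. cerevisiae ATCC 204508.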

The test system of another assay is Saccharomyces cerevisiae. Briefly: Antifungal activity against Saccharomyces cerevisiae ATCC 204508 at <= 60 to 120 uM. The format is functional. Put shortly:
as §1

For the next assay, the system named is Staphylococcus aureus. Briefly: Antibacterial activity against Staphylococcus aureus ATCC 6538 at <= 60 to 120 uM. The format is functional. Put shortly:
as §1

The next assay has as its system A549. Nature of the assay: Cytotoxicity against human A549 cells at <= 20 uM. It is filed as functional, cell-based. Put shortly: as §1
The next assay has as its system Micrococcus luteus. Briefly: Antibacterial activity against Micrococcus luteus NRRL B-287 at <= 60 to 120 uM. The format is functional. Put shortly: as §1
The test system of assay [2] is Hippocampal neurone. Briefly: Neuroprotective activity against EtOH-induced cytotoxicity in Sprague-Dawley rat primary hippocampal neurons assessed as decrease in propidium iodide uptake at 0.01 to 1 uM after 48 hrs by fluorescence microscopic method. It is filed as functional, cell-based. Put shortly: (§2)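 Rat hippocampus-derived primary cell cultures were exposed for 48 h to 100 mM EtOH, with or without compound (0.01–1.0 μM, dose–response). A DMSO control was included. Damage was read as propidium iodide uptake into compromised cells.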

The subject of assay [3] is Hippocampal neurone. Nature of the assay: Neuroprotective activity against EtOH-induced cytotoxicity in Sprague-Dawley rat primary hippocampal neurons assessed as decrease in propidium iodide uptake at 0.01 to 0.1 uM after 48 hrs by fluorescence microscopic method. It is filed as functional, cell-based. Put shortly:
as §2

The test system of assay [4] is Hippocampal neurone. Nature of the assay: Neuroprotective activity against EtOH-induced cytotoxicity in Sprague-Dawley rat primary hippocampal neurons assessed as decrease in propidium iodide uptake at 1 uM after 48 hrs by fluorescence microscopic method. It is filed as functional, cell-based. Put shortly:
as §2

Assay [5] concerns Hippocampal neurone. Nature of the assay: Neuroprotective activity against EtOH-induced cytotoxicity in Sprague-Dawley rat primary hippocampal neurons assessed as decrease in propidium iodide uptake at 0.1 to 1 uM after 48 hrs by fluorescence microscopic method. It is filed as functional, cell-based. Put shortly: as §2

Calls of active or inactive are those of the source. No cut-off for these calls is given here.

In the case of `N[C@H]1[C@H](Oc2ccccc2C2=N[C@H](CO)CO2)O[C@H](CO)[C@@H](O)[C@@H]1O`, the result (in assay [1]; in the assay on Escherichia coli; in the assay with Saccharomyces cerevisiae; in the assay with Staphylococcus aureus; with A549; in the assay with Micrococcus luteus) was inactive. Further, the result in the assay with Hippocampal neurone [2] was inactive.

Consider `O=C(NC(CO)CO)c1ccccc1O`, for which the result (in [1]; in the assay with Escherichia coli; in the assay on Saccharomyces cerevisiae; in the assay on Staphylococcus aureus; in the assay on A549; in the assay on Micrococcus luteus) was inactive.

For `C[C@@H](CO)NC(=O)c1ccccc1O[C@@H]1O[C@H](CO)[C@@H](O)[C@H](O)[C@H]1N`, the result (in assay [1]; in the assay with Escherichia coli; with Saccharomyces cerevisiae; with Staphylococcus aureus; in the assay with A549; with Micrococcus luteus) was inactive.

With `O=CN(O)CCC[C@@H](NC(=O)[C@H](CO)NC(=O)[C@@H]1COC(c2ccccc2O[C@@H]2O[C@H](CO)[C@@H](O)[C@H](O)[C@H]2O)=N1)C(=O)NCCC(=O)N[C@@H]1CCCN(O)C1=O`, the result (in assay [1]; in the assay on Escherichia coli; in the assay on Saccharomyces cerevisiae; in the assay with Staphylococcus aureus; in the assay on A549; with Micrococcus luteus) was inactive.

As for `C[C@@H](CO)NC(=O)c1ccccc1O`, the outcome (in assay [1]; in the assay on Escherichia coli; in the assay with Saccharomyces cerevisiae; in the assay with Staphylococcus aureus; in the assay with A549; in the assay with Micrococcus luteus) was inactive.

For `OC[C@@H]1COC(c2ccccc2O)=N1`, the outcome (in assay [1]; in the assay with Escherichia coli; with Saccharomyces cerevisiae; in the assay on Staphylococcus aureus; with A549; in the assay with Micrococcus luteus) was inactive.

For `OC[C@@H]1COC(c2ccccc2O[C@@H]2O[C@H](CO)[C@@H](O)[C@H](O)[C@H]2O)=N1`, the result (in assay [1]; with Escherichia coli; with Saccharomyces cerevisiae; in the assay with Staphylococcus aureus; in the assay with A549; in the assay with Micrococcus luteus) was inactive. In addition, the result with Hippocampal neurone [4] was inactive. In addition, the outcome in the assay with Hippocampal neurone [3] was Active.

As to `C[C@H](CO)NC(=O)c1ccccc1O[C@@H]1O[C@H](CO)[C@@H](O)[C@H](O)[C@H]1O`, the outcome (in assay [1]; with Escherichia coli; with Saccharomyces cerevisiae; in the assay with Staphylococcus aureus; with A549; in the assay with Micrococcus luteus) was inactive.

`O=C(NC(CO)CO)c1ccccc1O[C@@H]1O[C@H](CO)[C@@H](O)[C@H](O)[C@H]1O`: the outcome (in [1]; in the assay on Escherichia coli; with Saccharomyces cerevisiae; in the assay on Staphylococcus aureus; in the assay with A549; in the assay on Micrococcus luteus) was inactive.

As for `C[C@@H](CO)NC(=O)c1ccccc1O[C@@H]1O[C@H](CO)[C@@H](O)[C@H](O)[C@H]1O`, the outcome (in assay [1]; in the assay on Escherichia coli; in the assay with Saccharomyces cerevisiae; with Staphylococcus aureus; with A549; in the assay with Micrococcus luteus) was inactive.

Regarding `C[C@H](CO)NC(=O)c1ccccc1O[C@@H]1O[C@H](CO)[C@@H](O)[C@H](O)[C@H]1N`, the result (in [1]; in the assay with Escherichia coli; in the assay with Saccharomyces cerevisiae; in the assay with Staphylococcus aureus; with A549; with Micrococcus luteus) was inactive.

Turning to `N[C@H]1[C@H](Oc2ccccc2C2=N[C@H](C(=O)N[C@@H](CO)C(=O)N[C@H](CCCN(O)C=O)C(=O)NCCC(=O)N[C@@H]3CCCN(O)C3=O)CO2)O[C@H](CO)[C@@H](O)[C@@H]1O`, the outcome (in assay [1]; in the assay with Escherichia coli; in the assay on Saccharomyces cerevisiae; in the assay with Staphylococcus aureus; with A549; in the assay with Micrococcus luteus) was inactive.

For `NC(=O)[C@@H]1COC(c2ccccc2O)=N1`, the result (in assay [1]; in the assay with Escherichia coli; with Saccharomyces cerevisiae; in the assay with Staphylococcus aureus; with A549; in the assay with Micrococcus luteus) was inactive.

Turning to `OC[C@H]1O[C@@H](OC[C@@H]2COC(c3ccccc3O)=N2)[C@H](O)[C@@H](O)[C@@H]1O`, the outcome (in [1]; with Escherichia coli; in the assay with Saccharomyces cerevisiae; in the assay on Staphylococcus aureus; in the assay with A549; in the assay with Micrococcus luteus) was inactive.

For the molecule `C[C@H](CO)NC(=O)c1ccccc1O`, the outcome (in assay [1]; in the assay with Escherichia coli; in the assay on Saccharomyces cerevisiae; in the assay with Staphylococcus aureus; in the assay with A549; in the assay on Micrococcus luteus) was inactive.

Consider `NC(=O)[C@@H]1COC(c2ccccc2O[C@@H]2O[C@H](CO)[C@@H](O)[C@H](O)[C@H]2O)=N1`, for which the result (in [1]; in the assay on Escherichia coli; with Saccharomyces cerevisiae; in the assay on Staphylococcus aureus; in the assay on Hippocampal neurone [3]; in the assay with A549) was inactive. Also, in the assay with Micrococcus luteus, the result was inactive. The outcome in the assay on Hippocampal neurone [5] was Active.

`N[C@H]1[C@H](Oc2ccccc2C(=O)NC(CO)CO)O[C@H](CO)[C@@H](O)[C@@H]1O`: the result (in [1]; in the assay on Escherichia coli; in the assay with Saccharomyces cerevisiae; in the assay on Staphylococcus aureus; in the assay on A549; in the assay on Micrococcus luteus) was inactive.

On to `O=CN(O)CCC[C@@H](NC(=O)[C@H](CO)NC(=O)[C@@H]1COC(c2ccccc2O)=N1)C(=O)NCCC(=O)N[C@@H]1CCCN(O)C1=O`, for which the outcome (in assay [1]; in the assay on Escherichia coli; with Saccharomyces cerevisiae; in the assay with Staphylococcus aureus; with A549; in the assay with Micrococcus luteus) was inactive.
